Data taken from paper PMC3743164 (Chemmedchem, 2013).
pIC50: −log10 of the molar value. Values after ≈ are worked out from the molar mass of the structure shown.

What was measured:
[1] = system: M. tuberculosis H37Rv; assay: M. tuberculosis H37Rv inhibition assay; assay type: cell-based; conditions: Mycobacterium tuberculosis, read-out: MIC H37Rv
[2] = system: HepG2 cells; assay: HepG2 cytotoxicity assay; assay type: cell-based; conditions: Homo sapiens, HepG2, 48 h, read-out: Ctox.: IC50 HepG2
How it was run: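 HepG2 cells were harvested while actively growing, with monolayers kept ≤50 % confluent, in Eagle's MEM with 10 % FBS, 1 % NEAA and 1 % penicillin/streptomycin. They were seeded at about 3000 cells per well (1.2×10^5 cells mL−1) onto predispensed test compound. Plates were incubated 48 h at 37 °C, 80 % humidity and 5 % CO2, equilibrated 30 min at room temperature, then developed with CellTiter-Glo for 10 min before luminescence reading.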

Structure (SMILES): NNC(=O)c1ccncc1 [Isoniazid]
- MIC [1]: 1.8 µM (≈ 0.247 µg/mL)
- pIC50 [2]: 3.68

Structure (SMILES): CO[C@H]1/C=C/O[C@@]2(C)Oc3c(C)c(O)c4c(O)c(c(/C=N/N5CCN(C)CC5)c(O)c4c3C2=O)NC(=O)/C(C)=C\C=C\[C@H](C)[C@H](O)[C@@H](C)[C@@H](O)[C@@H](C)[C@H](OC(C)=O)[C@@H]1C [Rifampicin]
- MIC [1]: 0.02 µM (≈ 0.0165 µg/mL)
- pIC50 [2]: < 3.59
